Bioassay records from PubChem BioAssay.
CHT PAM = human CHT allosteric activation; CHT-expressing cells, membrane potential dye, choline EC20; stronger effect = higher value; LV-AA mutant CHT in HEK293 cells; 0.49% of 310,000 active; B-score at 10 µM;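 active means initial fluorescence not abnormally high and integrated response B-score, plate-corrected, over 3 SD above library mean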
Rad51 HR inh = Rad51 (human) homologous recombination inhibition. Q06609. hRad51 DNA strand exchange, fluorescence dequenching. inhibition, % at 10 µM. 0.085% of 200,000 active. AID 1385;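 active means inhibition above 40% at the single screening dose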;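 further: 0% = DMSO control wells and 100% = blanks with heterologous ssDNA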
Target sequence (Q06609 whole entry, looked up): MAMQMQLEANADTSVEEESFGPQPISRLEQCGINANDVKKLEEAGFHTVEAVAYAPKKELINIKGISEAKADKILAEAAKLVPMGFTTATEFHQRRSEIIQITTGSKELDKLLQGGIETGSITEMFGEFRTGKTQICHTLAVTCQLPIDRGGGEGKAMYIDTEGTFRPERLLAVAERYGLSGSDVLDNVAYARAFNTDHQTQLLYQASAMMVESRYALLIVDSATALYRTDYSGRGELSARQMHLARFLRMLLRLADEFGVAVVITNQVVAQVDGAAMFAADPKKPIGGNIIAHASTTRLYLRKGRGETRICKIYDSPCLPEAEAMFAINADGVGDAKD
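System: human Rad51 nucleoprotein filaments preassembled on unlabelled ssDNA. Reagent: labelled 47-mer dsDNA for strand exchange. Schedule: 30-min compound preincubation and 15-min exchange, both room temperature. Measured by: FRET fluorescence dequenching, excitation 485 nm, emission 520 nm. Read-out: Fluorescence-based percent inhibition, control- and blank-normalised. Benchmarks: plate controls and plate blanks.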
CHT inh = human CHT choline transport inhibition; CHT-expressing cells, membrane potential dye, choline response; stronger effect = lower value; B-score at 10 µM; 0.86% of 310,000 active; AID 488975;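 active means B-score over 3 SD under the library average, and starting fluorescence ratio not unusually high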;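 further: choline stimulus applied at its EC90 after an EC20 pre-addition; B-score computed on integrated fluorescence ratio after choline addition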
Cl transport mod = KCC2 (human) Cl- transport modulation; KCC2 cells, thallium flux FluoZin-2 fluorescence; B-score of Tl+ flux slope (higher = more flux/activation; lower = inhibition) at 10 µM; 2.2% of 190,000 active;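 active means thallium flux slope and its plate-corrected score both differing from the plate sample mean at a set confidence after two filtering rounds, in either direction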;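 further: slope of fluorescence scaled to starting intensity during 10 to 20 s after thallium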
Starred values were filed as active, the others as inactive; i = inactive; nt = not tested or not shown. Compounds with a hit are over-represented: about 2.6% of the library has one in this group of screens.

SMILES | CHT PAM | Rad51 HR inh | CHT inh | Cl transport mod
CC(C)C(NC(=O)c1ccccc1F)C(=O)NCc1ccc(F)cc1 (stereo not drawn) | i | nt | i | nt
O=C(NC(=S)NCCc1ccccc1)c1ccccc1F | i | nt | i | nt
COc1ccc(Nc2nnc(-c3ccc(N4CCOCC4)c([N+](=O)[O-])c3)c3ccccc23)cc1 | nt | 3 | nt | 0.11
Cn1c(SCC#N)nnc1-c1cnccn1 | i | -5 | i | 1.1
CCCC1CC(C)(/C(C)=N\NC(N)=S)OC1=O (stereo not drawn) | i | 0 | -9.3* | -0.077
CC1=C(C#N)C(=O)N(C)C(C)(C)C1 | i | 0 | i | 2.8*
CCOc1ccc(CCNC(=O)c2c(C)nn(-c3ccccc3)c2Cl)cc1OCC | i | nt | i | nt
O=C(CCCNC(=O)c1ccc(Cl)cc1)Nc1ccc(Br)cc1 | i | nt | i | nt
COc1ccc(OC)c(NC(=O)c2ccccc2NS(=O)(=O)c2cccc3cccnc23)c1 | i | 56* | i | 0.38
COc1cccc(NC(=O)c2cc3cccc(OC)c3o/c2=N\O)c1 | i | nt | -5.3* | nt
Cc1cccc(NC(=S)NC(=O)c2cccs2)n1 | i | 1 | i | 18*
Cc1ccc(NS(=O)(=O)c2ccc(C(=O)N3CC(C)CC(C)C3)cc2)cc1 (stereo not drawn) | 10* | nt | i | nt
O=C(Cc1c[nH]c2ccccc12)NCc1ccc2c(c1)OCO2 | i | 7 | i | -0.018
Cc1ccc(NC(=O)C(=O)NNC(=O)c2cccs2)cc1 | i | 6 | i | 43*
COc1ccc(NC(=O)COC(=O)CCNS(=O)(=O)c2ccc(Cl)cc2)cc1 | i | 43* | i | -0.49
CCN(CC)C(=S)SCC(=O)Nc1nc(=O)c2ccccc2s1 | i | -6 | i | 16*
O=C(/C=C/c1ccc(Cl)cc1)NC(=S)NN1CCCCC1c1cccnc1 (stereo not drawn) | i | -4 | i | 6.2*
Cc1ccc2cc(C=O)c(N3CCOCC3)nc2c1C | i | nt | i | nt
CCN1CCN(CC(=O)Nc2ccc(Cl)c(S(=O)(=O)N(C)C)c2)CC1 | i | 5 | i | 0.51
O=C(/C=C/NNC(=O)c1ccccc1)c1ccc(Br)cc1 | i | -5 | i | 8.8*
O=C(c1ccccc1Sc1ccc([N+](=O)[O-])cc1Cl)N1CCOCC1 | i | 45* | i | -1.5
COc1ccc2nc(N=Nc3ccc(O)c4ccccc34)sc2c1 | i | -5 | i | 18*
CCCN(CCC)S(=O)(=O)c1ccc(C(=O)Nc2nnc(-c3cccc(OC)c3)o2)cc1 | i | nt | i | 15*
O=C(O)c1cccc(NC(=S)NC(=O)c2ccncc2)c1 | i | 14 | i | -0.019
Nc1[nH]c2cc([N+](=O)[O-])ccc2c1-c1ccccn1 | i | nt | i | nt
SMILES | CHT PAM | Rad51 HR inh | CHT inh | Cl transport mod
CCOc1ccc(S(=O)(=O)N2CCOCC2)cc1NC(=O)Cc1c(F)cccc1Cl | i | nt | i | nt
O=C(CN(C(=O)CSc1nc2ccccc2o1)c1ccccc1F)NC1CCCCC1 | i | 4 | i | -0.98
CCOC(=O)c1c(NC(=O)C(=O)N/N=C/c2ccccc2O)sc2c1CCCCC2 | i | -1 | i | 0.18
Cc1nc2c(-c3ccc(F)cc3)c(C)nn2c(C)c1CCC(=O)N1CCN(c2ccc(F)cc2)CC1 | i | 0 | i | -0.72
Cc1ccc(NC(=O)CCN2C(=O)c3cccc([N+](=O)[O-])c3C2=O)c(Br)c1 | i | nt | i | nt
C=CC#CC[N+]1(CC#Cc2ccccc2)CCOCC1 | nt | 64* | nt | 0.53
Cc1cccc(NC(=S)NNC(=O)c2csc3c2CCC(C)C3)c1 (stereo not drawn) | i | -4 | i | 25*
C=CCn1c(=S)[nH]c2scc(-c3ccc(C)o3)c2c1=O | i | 21 | i | 61*
COCCC1CCCCN1C(=O)c1cc(COc2ccc(-n3cncn3)cc2)on1 (stereo not drawn) | i | nt | i | nt
O=C(Nc1ccccc1N1CCOCC1)c1ccccc1NS(=O)(=O)c1ccc(F)cc1 | i | nt | i | -1.6
C#CCNc1cc(-c2ccccc2)nc2ncnn12 | i | 23 | i | -0.18
O=C(NC(=S)NCc1ccccc1)c1ccccc1F | i | 0 | i | 15*
CN(C)S(=O)(=O)c1cccc(C(=O)NC2CCCc3ccccc32)c1 (stereo not drawn) | i | nt | i | nt
COc1ccc(-c2[nH]n(-c3ccc([N+](=O)[O-])cc3)c(=O)c2C=NCCN2CCNCC2)cc1 | 9.3* | 17 | i | -1.1
O=C(Nc1nnc(-c2ccncc2)o1)c1ccccc1F | i | -5 | i | 0.8
Cc1ccc2oc(-c3cccc(NC(=S)NC(=O)c4cccs4)c3)nc2c1 | i | -6 | i | 7.7*
O=C(NC(=S)Nc1nc2c(s1)CCCC2)c1ccc(C(=O)c2ccccc2)cc1 | i | 4 | i | 23*
CC(C)OCCCn1c(=N)c(C(N)=S)cc2c(=O)n3ccccc3nc21 | 6.6* | -8 | i | -0.15
Cc1ccc(S(=O)(=O)CC(O)COc2ccc(F)cc2Cl)c(C)c1 (stereo not drawn) | i | -4 | i | -0.47
CCc1cc2cc(C)c(C)cc2nc1SCC(=O)NNC(=O)c1ccco1 | i | -8 | i | nt
Cc1ccc(/C=C2\SC(=S)N(C(Cc3ccccc3)C(=O)O)C2=O)cc1 (stereo not drawn) | i | -2 | i | -3.5*
CC(C)Nc1ccc(Nc2ccnc3cc4ccccc4cc23)cc1 | i | 46* | i | -0.56
CCCC1=[N+](CC)CCn2c(C)ccc21 | i | -7 | i | -0.028
Cc1nn(-c2ccccc2)c2c1C(c1ccncc1)C(C#N)=C(N)O2 (stereo not drawn) | i | 1 | i | -0.055
Cn1ncc2c(=O)n(/N=C/c3ccccc3)cnc21 | i | 5 | i | 0.13
SMILES | CHT PAM | Rad51 HR inh | CHT inh | Cl transport mod
O=C1NC(Nc2nccs2)(C(F)(F)F)C(=O)N1CCc1ccccc1 (stereo not drawn) | i | -1 | i | -2.6*
NC(=S)Nc1nccc(-c2cccs2)n1 | i | 41* | i | 0.28
COC(=O)c1sc(Nc2ccccc2)nc1C | i | 0 | i | -0.82
Cc1ccc(C)c(S(=O)(=O)N2CCCCC2CCNC(=O)C(=O)NCc2ccccc2)c1 (stereo not drawn) | i | nt | i | nt
COc1ccccc1-n1cnc2cc(NCc3ccco3)ccc21 | 13* | -46 | i | -1.3
COc1ccccc1-c1cc(C(F)(F)F)nc(S(=O)(=O)CCCC(=O)N2CCOCC2)n1 | i | 6 | -5.1* | nt
COc1ccc(C)c2sc(N(CCCN(C)C)C(=O)c3ccc(S(=O)(=O)N(C)C)cc3)nc12 | i | 47* | i | 0.48
O=C(CCNS(=O)(=O)c1ccccc1)OCC(=O)c1ccc(Cl)cc1 | i | nt | i | nt
c1ccc(CCSc2ncnc3nc[nH]c23)cc1 | i | -2 | i | -2.3
COc1cc(/C=C2/SC(=S)NC2=O)ccc1OS(=O)(=O)c1ccc(C)cc1 | i | -30 | i | 80*
COc1c(OC)c(O)c2c(=O)c(O)c(-c3ccccc3)oc2c1OC | i | 5 | i | 52*
CCc1cc(-c2n[nH]c(=S)n2C(C)c2ccccc2)cs1 (stereo not drawn) | i | 1 | i | 3.9*
CCc1ccc2oc(-c3ccc(OC)cc3)cc(=Nc3cccc(C(=O)O)c3)c2c1 | i | 4 | i | -7.2*
COc1cccc(/C(O)=C2/C(=O)C(=O)N(c3ccccn3)C2c2ccc(OC)c(OC)c2)c1 (stereo not drawn) | i | 2 | i | nt
O=C(CSc1ncnc2nc[nH]c12)c1ccc(Cl)cc1 | i | nt | i | nt
OCCN(Cc1ccccc1)Cc1ccc(F)c(F)c1 | i | 4 | i | nt
